This is an account of results in ChEMBL document CHEMBL1150125, “Antiplasmodial activity of alkaloids from various strychnos species” (J Nat Prod, 2002).

A short description of series [1]: Selectivity index, ratio of IC50 for human HCT116 cells to IC50 for chloroquine-sensitive Plasmodium falciparum FCA 20/ Ghana. To be noted: HCT116 cells versus Plasmodium falciparum FCA 20/Ghana, read-out: Ratio IC50. Format: toxicity, cell-based, HCT-116. Put shortly: (§1)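 Selectivity index = IC50 in HCT-116 cells / IC50 in P. falciparum. Cell IC50: 5000 HCT-116 cells per well with drug, DMSO controls, 72 h incubation, then WST-1 for 30 min at 37 °C. Absorbance read against a cell-free blank and expressed as percent of control. Two independent experiments, each in triplicate, means ± SEM.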

For series [2], the system named is Plasmodium falciparum. Put plainly: Antiplasmodial activity against chloroquine-resistant Plasmodium falciparum FCB1-R/Colombia by [3H]hypoxanthine uptake. Format: functional, organism-based. A digest of the protocol: (§2)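 Asexual erythrocytic stages kept in continuous culture (Trager and Jensen method). Each sample run as eight 4-fold dilutions, final 20 to 0.0012 µg/mL, in duplicate. IC50 and IC90 derived; number of independent experiments per value given separately.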

Series [3] concerns Plasmodium falciparum. The experiment in a line: Antiplasmodial activity against chloroquine-resistant Plasmodium falciparum W2/Indochina by [3H]hypoxanthine uptake. Format: functional, organism-based. Put shortly:
as §2

Series [4] has as its system HCT-116. Put plainly: Cytotoxicity against human HCT116 cells after 72 hrs by WST1 assay. It is filed as cell-based. Particulars: HCT-116, 72 h. Put shortly: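 HCT-116 colon cancer cells were seeded at 5000 per well in medium containing the test drugs, with matched DMSO controls. After 72 h, WST-1 was added for 30 min at 37 °C. Absorbance was read against a cell-free medium plus WST-1 blank and expressed as percent of control. Two independent experiments were run, each in triplicate, and means ± SEM were calculated.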

Series [5] has as its system Plasmodium falciparum. Put plainly: Antiplasmodial activity against chloroquine-sensitive Plasmodium falciparum FCA 20/ Ghana by [3H]hypoxanthine uptake. Format: functional, organism-based. Put shortly:
as §2

The nature of series [6]: Selectivity index, ratio of IC50 for human HCT116 cells to IC50 for moderately chloroquine-resistant Plasmodium falciparum FCB1-R/Colombia. It is filed as toxicity, cell-based, HCT-116. Particulars: HCT116 cells versus Plasmodium falciparum FCB1-R/Colombia, read-out: Ratio IC50. A digest of the protocol: as §1
Series [7] can be described thus: Selectivity index, ratio of IC50 for human HCT116 cells to IC50 for chloroquine-resistant Plasmodium falciparum W2/Indochina. It is filed as toxicity, cell-based, HCT-116. Particulars: HCT116 cells versus Plasmodium falciparum W2/Indochina, read-out: Ratio IC50. Put shortly: as §1
Series [8] concerns Plasmodium falciparum. Put plainly: Antiplasmodial activity against chloroquine-sensitive Plasmodium falciparum FCA 20/ Ghana at 50 uM. To be noted: read-out: INH.
The mark [9] stands for this setting: Plasmodium falciparum, FCB1-R/Colombia.
Setting [10] is: Plasmodium falciparum, W2/Indochina.
[11] abbreviates: Plasmodium falciparum, FCA 20/ Ghana.

Take `C/C=C1/CN2[C@@H](C3=C[C@@H]4[C@@H]5N(C3=O)c3ccccc3[C@@]53CCN5C/C(=C/CO)[C@@H]4C[C@H]53)C[C@@]34c5ccccc5N5C(=O)CC=C([C@H]1C[C@H]23)[C@H]54`: the results for the selectivity ratio in series [1], in series [6] and in series [7] were 19.1, 78.3 and 115, respectively. Further, the half-inhibitory concentration (IC50) in series [2] (setting [9]) was found to be 207 nM; in series [3] (setting [10]) it was 140 nM; in series [4] it was 16200 nM; in series [5] (setting [11]) it was 847 nM. Moreover, the concentration for an effect of 90% (IC90) is 1470 nM in series [2] (setting [9]), 1350 nM in series [3] (setting [10]) and 4350 nM in series [5] (setting [11]).
`C/C=C1/CN2CCc3c([nH]c4ccccc34)[C@@H]2C[C@@H]1C1=CN2c3ccccc3[C@@]34CCN5CC6=CCO[C@@H]1[C@@H]([C@H]23)[C@H]6C[C@H]54` [LONGICAUDATINE]: the selectivity ratio in series [1] was determined as 4.59; in series [6] it was 8.81; in series [7], 7.96. The IC50 was 560 nM in series [2] (setting [9]), 569 nM in series [3] (setting [10]), 4930 nM in series [4] and 986 nM in series [5] (setting [11]). In addition, the 90% effect concentration (IC90) in series [2] (setting [9]) is 3640 nM; in series [3] (setting [10]) it was 4830 nM; in series [5] (setting [11]), 3870 nM.
For `O=C1C[C@@H]2OCC=C3CN4[C@@H](C5=C[C@@H]6[C@@H]7N(C5=O)c5ccccc5[C@@]75CCN7C/C(=C/CO)[C@@H]6C[C@H]75)C[C@]56c7ccccc7N1[C@H]5[C@@H]2[C@H]3C[C@H]46` [STRYCHNOGUCINE B], the figures for the selectivity ratio in series [1], in series [6] and in series [7] were 24.3, 28.3 and 176, respectively. Also, the IC50 came out at 529 nM in series [2] (setting [9]), 85 nM in series [3] (setting [10]), 15000 nM in series [4] and 617 nM in series [5] (setting [11]). The results for the IC90 in series [2] (setting [9]), in series [3] (setting [10]) and in series [5] (setting [11]) were 2240 nM, 358 nM and 3790 nM, respectively.
Regarding `C/C=C1\CN2CC[C@]34c5ccccc5N5[C@H]3[C@@H]([C@H]3O[C@@H]5[C@]5(OC)[C@@H]6N3c3ccccc3[C@@]63CCN6C/C(=C\C)[C@@H]5C[C@H]63)[C@H]1C[C@H]24`, the selectivity ratio in series [1] is 45.3; in series [6], 15.9; in series [7], 200. The IC50 in series [2] (setting [9]) was 1540 nM; in series [3] (setting [10]), 122 nM; in series [4] it was 24500 nM; in series [5] (setting [11]), 540 nM. Besides, the results for the IC90 in series [2] (setting [9]), in series [3] (setting [10]) and in series [5] (setting [11]) were 9520 nM, 2840 nM and 2530 nM, respectively.
With `CC` [ETHANE], the inhibition at 50 µM in series [8] is < 30%.
Turning to `CC[C@H]1CN2CCC3c4ccccc4NC3[C@H]2C[C@@H]1C[C@@H]1NCCc2c1[nH]c1ccccc21` (stereo partly specified) [OCHROLIFUANINE E], the selectivity ratio in series [1] was 20.7; in series [6], 8.12; in series [7] it was 3. The IC50 in series [2] (setting [9]) amounted to 702 nM; in series [3] (setting [10]) it was 1900 nM; in series [4] it was 5700 nM; in series [5] (setting [11]) it was 276 nM. The IC90 in series [2] (setting [9]) was determined as 2420 nM; in series [3] (setting [10]) it was 6760 nM; in series [5] (setting [11]) it was 1490 nM.
Turning to `CC[C@H]1CN2CCC3c4ccccc4NC3[C@@H]2C[C@@H]1C[C@H]1NCCc2c1[nH]c1ccccc21` (stereo partly specified) [OCHROLIFUANINE A], the selectivity ratio stood at 136 in series [1], 60.7 in series [6] and 32.8 in series [7]. Further, the IC50 in series [2] (setting [9]) was determined as 266 nM; in series [3] (setting [10]), 492 nM; in series [4], 16100 nM; in series [5] (setting [11]) it was 118 nM. Also, the IC90 in series [2] (setting [9]) is 1020 nM; in series [3] (setting [10]) it was 1380 nM; in series [5] (setting [11]), 495 nM.
Regarding `CC[C@H]1CN2CCC3c4ccc(O)c([C@@H]5CCCN5C)c4NC3[C@@H]2C[C@@H]1C[C@H]1c2[nH]c3ccccc3c2CCN1C` (stereo partly specified) [ISOSTRYCHNOPENTAMINE], the selectivity ratio was determined as 62.3 in series [1], 71.8 in series [6] and 49.1 in series [7]. The concentration for half-maximal inhibition (IC50) is 104 nM in series [2] (setting [9]), 152 nM in series [3] (setting [10]), 7470 nM in series [4] and 120 nM in series [5] (setting [11]). The 90% effect concentration (IC90) came out at 386 nM in series [2] (setting [9]), 628 nM in series [3] (setting [10]) and 450 nM in series [5] (setting [11]).
Consider `C/C=C1\CN2CC[C@]34c5ccccc5N5[C@@H]6O[C@H]([C@H]([C@H]53)[C@H]1C[C@H]24)N1c2ccccc2[C@]23CCN4C/C(=C/C)[C@H](C[C@H]42)[C@H]6[C@H]13` (stereo in doubt; 52) [MATOPENSINE], for which the selectivity ratio came to 9.59 in series [1], 33.1 in series [6] and 49.5 in series [7]. The concentration for half-maximal inhibition (IC50) amounted to 362 nM in series [2], 243 nM in series [3], 12000 nM in series [4] and 1250 nM in series [5]. For the same molecule, the figures for the IC90 in series [2], in series [3] and in series [5] were 4110 nM, 7740 nM and 6630 nM, respectively.
